Nine compounds from ChEMBL document CHEMBL1687930 (J Med Chem, 2011) can be followed below.

For orientation: GI50 means the concentration at which growth is held to half of that of the control. By IC50 is commonly meant the concentration that inhibits the measured activity by half.

SMILES strings stand for the structures. The source made the active and inactive calls. The calls are words filed in the database; no cut-off is given here. Where only a bound is given, the exact number is not on record here.

Assay [1] relates to LLC-PK1. Nature of the assay: Ratio of GI50 for pig L-MDR1 cells overexpressing human P-glycoprotein to GI50 for pig LLC-PK1 cells. The format is functional, Sus scrofa. Summed up: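 MDR ratio is the GI50 in L-MDR1 cells (Pgp-overexpressing) divided by the GI50 in parental LLC-PK1 cells. Each GI50 came from growth inhibition run at least in triplicate, with 8 wells per concentration, fitted by a four-parameter sigmoidal model.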

Assay [2] in a line: Growth inhibition of dog MDCK2 cells in presence of P-glycoprotein inhibitor LY335979. The format is functional. The following applies: Canis lupus familiaris, MDCK-II. Summed up:
(§1)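 Parental lines (MDCKII, LLC-PK1) and matched Pgp-overexpressing lines (MDCKII-MDR1, about 500-fold Pgp; L-MDR1, about 25000-fold Pgp) were tested with and without the Pgp inhibitor LY335979. Each experiment was run at least in triplicate, with 8 wells per concentration. GI50 came from a nonlinear four-parameter sigmoidal concentration-response fit.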

Assay [3] in a line: Growth inhibition of dog MDCK2 cells. The format is functional. Conditions: Canis lupus familiaris, MDCK-II. The method in brief:
as §1

The subject of assay [4] is LLC-PK1. Nature of the assay: Upregulation of P-glycoprotein mRNA expression in pig LLC-PK1 cells. The assay is classed as functional, Sus scrofa.
Assay [5] can be described thus: Growth inhibition of pig L-MDR1 cells overexpressing human P-glycoprotein. The format is functional. Conditions: Sus scrofa. The method in brief:
as §1

Assay [6] is described as follows: Upregulation of P-glycoprotein mRNA expression in dog MDCK2 cells. The format is functional, cell-based. The following applies: Canis lupus familiaris; MDCK-II.
Another assay relates to MDCK-II. Put plainly: Ratio of GI50 for dog MDCK2-MDR1 cells overexpressing human P-glycoprotein to GI50 for dog MDCK2 cells. The format is functional, Canis lupus familiaris.
A short description of assay [7]: Growth inhibition of dog MDCK2-MDR1 cells overexpressing human P-glycoprotein in presence of P-glycoprotein inhibitor LY335979. Conditions: Canis lupus familiaris, MDCK-II. The format is functional. The method in brief: as §1
Assay [8] is described as follows: Growth inhibition of pig L-MDR1 cells overexpressing human P-glycoprotein in presence of P-glycoprotein inhibitor LY335979. The assay is classed as functional. Conditions: Sus scrofa. The method in brief:
as §1

For assay [9], the target named is T1, Kinesin-like protein KIF11 (Homo sapiens, UniProt P52732).
T1 sequence (P52732 whole entry): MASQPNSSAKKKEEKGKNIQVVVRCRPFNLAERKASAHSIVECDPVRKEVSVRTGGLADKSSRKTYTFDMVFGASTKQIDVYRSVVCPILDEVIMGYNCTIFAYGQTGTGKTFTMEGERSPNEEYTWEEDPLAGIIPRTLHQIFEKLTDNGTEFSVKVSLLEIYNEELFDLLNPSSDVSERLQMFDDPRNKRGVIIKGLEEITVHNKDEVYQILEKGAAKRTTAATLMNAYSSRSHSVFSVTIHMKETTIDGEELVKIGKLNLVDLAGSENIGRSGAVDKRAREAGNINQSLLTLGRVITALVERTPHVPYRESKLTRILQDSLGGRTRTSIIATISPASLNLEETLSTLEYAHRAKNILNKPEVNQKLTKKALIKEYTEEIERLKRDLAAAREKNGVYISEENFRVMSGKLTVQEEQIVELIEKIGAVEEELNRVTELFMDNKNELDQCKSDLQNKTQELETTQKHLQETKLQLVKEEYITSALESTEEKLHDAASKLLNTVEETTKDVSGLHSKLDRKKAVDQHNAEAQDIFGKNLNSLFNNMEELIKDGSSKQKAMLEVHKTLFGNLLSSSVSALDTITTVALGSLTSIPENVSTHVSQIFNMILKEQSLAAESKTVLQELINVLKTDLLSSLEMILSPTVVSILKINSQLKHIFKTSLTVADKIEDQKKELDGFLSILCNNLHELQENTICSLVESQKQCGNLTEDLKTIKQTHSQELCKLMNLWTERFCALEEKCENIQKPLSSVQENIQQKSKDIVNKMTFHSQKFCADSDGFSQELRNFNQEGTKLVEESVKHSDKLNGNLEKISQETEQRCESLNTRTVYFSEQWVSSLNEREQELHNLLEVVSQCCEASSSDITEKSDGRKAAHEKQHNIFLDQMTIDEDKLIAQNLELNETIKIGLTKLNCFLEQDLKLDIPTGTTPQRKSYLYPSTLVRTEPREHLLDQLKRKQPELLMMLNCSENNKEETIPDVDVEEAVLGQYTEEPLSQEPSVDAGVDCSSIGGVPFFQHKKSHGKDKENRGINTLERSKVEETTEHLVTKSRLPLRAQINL
Put plainly: Inhibition of untagged human Eg5 microtubule-stimulated ATPase activity.

Assay [10] has as its system LLC-PK1. Nature of the assay: Growth inhibition of pig LLC-PK1 cells in presence of P-glycoprotein inhibitor LY335979. The format is functional. Conditions: Sus scrofa. Summed up: as §1
Assay [11] addresses T1, Kinesin-like protein KIF11. Put plainly: Inhibition of untagged human Eg5 basal ATPase activity. Conditions: read-out: Ki(app).
The nature of assay [12]: Growth inhibition of dog MDCK2-MDR1 cells overexpressing human P-glycoprotein. The format is functional. Conditions: Canis lupus familiaris, MDCK-II. The method in brief: as §1
Assay [13] deals with LLC-PK1. Put plainly: Growth inhibition of pig LLC-PK1 cells. Conditions: Sus scrofa. The format is functional. The method in brief:
as §1

For assay [14], the target named is T2, Kinesin-like protein KIF11 (Homo sapiens) (UniProt P52732).
T2 sequence (whole entry): T1 sequence (P52732 whole entry)
Nature of the assay: Inhibition of untagged human Eg5 microtubule-stimulated ATPase activity.

The target in assay [15] is T2, Kinesin-like protein KIF11 (Homo sapiens). Nature of the assay: Inhibition of untagged human Eg5 basal ATPase activity.
For assay [16], the system named is P388. Put plainly: Upregulation of P-glycoprotein mRNA expression in mouse P388 cells. The format is functional.
Assay [17] has as its system P388. Put plainly: Ratio of inhibition of growth in P-glycoprotein overexpressing mouse P388 cells to inhibition of growth in mouse P388. The format is functional.
The target in assay [18] is T2, Kinesin-like protein KIF11 (Homo sapiens). Put plainly: Binding affinity to Eg5 at 2 mM by crystallography.
Assay [19] in a line: Ratio of inhibition of growth in P-glycoprotein overexpressing human A2780-AD10 cells to inhibition of growth in human A2780. The format is functional, A2780 ADR.
The next assay has as its system KB 3-1. Put plainly: Ratio of inhibition of growth in P-glycoprotein overexpressing […] inhibition of growth in human KB-3-1 cells. The assay is classed as functional.

For `NCCSC(c1ccccc1)(c1ccccc1)c1ccccc1`, the RatioGI50 in the assay on LLC-PK1 [1] was 1.5; in the assay with MDCK-II it was 0.8. Further, the GI50 in assay [2] is 850 nM; in assay [3], 740 nM; in assay [5] it was 4830 nM; in [7] it was 610 nM; in assay [8] it was 4810 nM; in the assay with LLC-PK1 [10] it was 3880 nM. For the same compound, the results for the GI50 (in [12]; in the assay on LLC-PK1 [13]) were 570 nM and 3290 nM, respectively. Also, the “fold change (FC)” value with LLC-PK1 [4] was 25000; in assay [6], 500. Further, the IC50 in assay [9] was found to be 396 nM. Besides, the Ki in assay [11] amounted to 156 nM.
For the compound `CN(C)[C@@H](CSC(c1ccccc1)(c1ccccc1)c1ccccc1)C(=O)O`, the inhibition result in [14] and in assay [15] was “inactive” throughout.
`CCOC(=O)C1=C(C)NC(=S)N[C@H]1c1cccc(O)c1` [S-MENASTROL]: the figures for the “fold change (FC)” value with P388 [16] and in the assay on LLC-PK1 [4] were 20000 and 25000, respectively. Further, the Ratio with LLC-PK1 [1] and in the assay with P388 [17] was 1 each time.
`CCC(C)C(SC[C@H](N)C(=O)O)(c1ccccc1)c1ccccc1` (mixture of isomers): in assay [9], the IC50 was found to be 549 nM. In addition, the outcome in assay [18] was Active.
As to `N[C@@H](CSC(c1ccccc1)(c1ccccc1)c1ccc(Cl)cc1)C(=O)O`, the RatioGI50 came to 2.9 with LLC-PK1 [1] and 2 with MDCK-II. Further, the GI50 in [2] is 330 nM; in assay [3], 280 nM; in assay [5], 6210 nM; in [7], 270 nM; in assay [8], 1610 nM; in the assay on LLC-PK1 [10], 2450 nM. The GI50 was determined as 560 nM in [12] and 2110 nM in the assay on LLC-PK1 [13]. 53.3 nM corresponded to half-maximal inhibition in assay [9] (IC50). Also, in assay [11], the Ki was under 50 nM. In addition, the result in [18] was Active.
`CCCCN1C(=O)[C@@H]2Cc3c([nH]c4ccccc34)[C@@H](c3cccc(O)c3)N2C1=O`: the Ratio in assay [19] is given as 2.4.
Take `CCCc1ccc(C(SC[C@H](N)C(=O)O)(c2ccccc2)c2ccccc2)cc1`: the RatioGI50 with LLC-PK1 [1] came to 19.3; with MDCK-II, 2.5. For the same compound, the GI50 in assay [2] amounted to 710 nM; in assay [3], 680 nM; in assay [5], 37600 nM; in assay [7], 630 nM; in [8] it was 1760 nM; with LLC-PK1 [10], 1100 nM. Further, the GI50 is 1680 nM in [12] and 1950 nM with LLC-PK1 [13]. In assay [9], this compound registered an IC50 of 85.9 nM. Besides, in assay [11], the Ki was under 50 nM.
Consider `Cc1ccc(C(SC[C@H](N)C(=O)O)(c2ccccc2)c2ccccc2)cc1`, for which the figures for the RatioGI50 in the assay with LLC-PK1 [1] and in the assay with MDCK-II were 3.7 and 3.8, respectively. Further, the GI50 in assay [2] worked out at 80 nM; in assay [3], 90 nM; in assay [5], 3830 nM; in assay [7] it was 120 nM; in [8], 490 nM; in the assay on LLC-PK1 [10] it was 1180 nM. The results for the GI50 (in [12]; with LLC-PK1 [13]) were 350 nM and 1050 nM, respectively. In [9], this compound showed a half-inhibitory concentration (IC50) of 61.7 nM. Further, in assay [11], the Ki is under 50 nM.
Take `CN1CC[C@H](N(C)C(=O)N2CC(c3cc(F)ccc3F)=C[C@@]2(CO)c2ccccc2)[C@H](F)C1`: the Ratio in the assay on KB 3-1 is listed as 4.5.
